Measured values from ChEMBL document CHEMBL1155876 (J Med Chem, 2008).

Tests used:
[1] = test system: MOLT-4; assay: Cell cycle arrested in human MOLT4 cells assessed as accumulation at G2/M phase after 24 hrs; assay type: functional, cell-based; settings: MOLT-4, 24 h
In short: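 MOLT-4 leukemia cells were exposed to 3-fold serial dilutions for 24 h at 37 °C. Cells were then resuspended in Tris pH 7.4/NaCl buffer containing 0.2% BSA and 0.1% NP-40, and treated on ice for 30 min with 60 U/mL RNase A and 20 µg/mL propidium iodide. DNA content was measured by FACS.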

[2] = species on record: Rattus norvegicus; assay: Inhibition of rat AMPK assessed as residual enzyme activity at 0.1 uM
[3] = biological target: Mitogen-activated protein kinase 10 (Homo sapiens) (UniProt P53779); assay: Inhibition of human JNK3 kinase assessed as residual enzyme activity at 0.1 uM
Mitogen-activated protein kinase 10 (Homo sapiens), sequence (P53779 whole entry, the tested form may be a part): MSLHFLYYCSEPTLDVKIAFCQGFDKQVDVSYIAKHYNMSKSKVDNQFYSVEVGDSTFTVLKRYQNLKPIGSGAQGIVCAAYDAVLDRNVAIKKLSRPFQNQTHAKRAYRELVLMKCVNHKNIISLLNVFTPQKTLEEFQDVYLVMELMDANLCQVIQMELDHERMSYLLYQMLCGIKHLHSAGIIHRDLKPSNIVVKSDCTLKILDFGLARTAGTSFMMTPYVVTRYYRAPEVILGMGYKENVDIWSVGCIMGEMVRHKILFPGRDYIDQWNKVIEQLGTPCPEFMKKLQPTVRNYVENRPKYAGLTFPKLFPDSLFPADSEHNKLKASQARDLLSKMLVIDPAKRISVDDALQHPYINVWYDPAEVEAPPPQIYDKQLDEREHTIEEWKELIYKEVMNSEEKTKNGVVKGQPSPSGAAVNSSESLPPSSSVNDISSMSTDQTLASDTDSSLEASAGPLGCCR

[4] = biological target: LIM domain kinase 1 (Homo sapiens) (UniProt P53667); assay: Inhibition of human LIMK1 kinase assessed as residual enzyme activity at 0.1 uM
LIM domain kinase 1 (Homo sapiens), sequence (P53667 whole entry, looked up, the tested form may be a part): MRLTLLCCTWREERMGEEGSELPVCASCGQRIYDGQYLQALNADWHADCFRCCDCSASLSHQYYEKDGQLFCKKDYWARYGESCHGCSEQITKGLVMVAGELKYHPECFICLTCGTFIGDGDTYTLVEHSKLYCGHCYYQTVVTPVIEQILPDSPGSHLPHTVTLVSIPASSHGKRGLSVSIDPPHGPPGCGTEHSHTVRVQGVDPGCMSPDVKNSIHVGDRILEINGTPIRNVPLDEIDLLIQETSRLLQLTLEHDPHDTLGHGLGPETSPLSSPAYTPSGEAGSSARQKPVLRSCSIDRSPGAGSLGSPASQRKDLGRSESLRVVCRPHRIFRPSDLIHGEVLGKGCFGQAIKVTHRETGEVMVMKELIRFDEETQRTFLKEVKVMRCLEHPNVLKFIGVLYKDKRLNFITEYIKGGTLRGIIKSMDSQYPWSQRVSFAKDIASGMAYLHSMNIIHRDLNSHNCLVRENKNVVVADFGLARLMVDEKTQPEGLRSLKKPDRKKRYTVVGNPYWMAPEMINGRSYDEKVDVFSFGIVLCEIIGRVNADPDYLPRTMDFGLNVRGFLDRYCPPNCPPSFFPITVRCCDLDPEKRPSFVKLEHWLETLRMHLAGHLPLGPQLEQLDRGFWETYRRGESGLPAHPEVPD

[5] = biological target: Dual specificity mitogen-activated protein kinase kinase 6 (Homo sapiens) (UniProt P52564); assay: Inhibition of human MKK6 assessed as residual enzyme activity at 0.1 uM
Dual specificity mitogen-activated protein kinase kinase 6 (Homo sapiens), sequence (P52564 whole entry): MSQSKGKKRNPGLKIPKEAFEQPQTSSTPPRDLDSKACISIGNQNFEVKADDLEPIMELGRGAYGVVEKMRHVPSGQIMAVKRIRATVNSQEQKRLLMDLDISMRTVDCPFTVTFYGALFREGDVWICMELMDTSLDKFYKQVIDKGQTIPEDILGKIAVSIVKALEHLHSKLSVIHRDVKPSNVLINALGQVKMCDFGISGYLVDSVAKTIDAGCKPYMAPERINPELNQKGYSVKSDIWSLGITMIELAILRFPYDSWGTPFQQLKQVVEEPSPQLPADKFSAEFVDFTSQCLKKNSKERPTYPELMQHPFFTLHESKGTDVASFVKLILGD

[6] = biological target: BDNF/NT-3 growth factors receptor (Homo sapiens) (UniProt Q16620); assay: Inhibition of human TrkB kinase assessed as residual enzyme activity at 0.1 uM
BDNF/NT-3 growth factors receptor (Homo sapiens), sequence (Q16620 32-822 limits assumed): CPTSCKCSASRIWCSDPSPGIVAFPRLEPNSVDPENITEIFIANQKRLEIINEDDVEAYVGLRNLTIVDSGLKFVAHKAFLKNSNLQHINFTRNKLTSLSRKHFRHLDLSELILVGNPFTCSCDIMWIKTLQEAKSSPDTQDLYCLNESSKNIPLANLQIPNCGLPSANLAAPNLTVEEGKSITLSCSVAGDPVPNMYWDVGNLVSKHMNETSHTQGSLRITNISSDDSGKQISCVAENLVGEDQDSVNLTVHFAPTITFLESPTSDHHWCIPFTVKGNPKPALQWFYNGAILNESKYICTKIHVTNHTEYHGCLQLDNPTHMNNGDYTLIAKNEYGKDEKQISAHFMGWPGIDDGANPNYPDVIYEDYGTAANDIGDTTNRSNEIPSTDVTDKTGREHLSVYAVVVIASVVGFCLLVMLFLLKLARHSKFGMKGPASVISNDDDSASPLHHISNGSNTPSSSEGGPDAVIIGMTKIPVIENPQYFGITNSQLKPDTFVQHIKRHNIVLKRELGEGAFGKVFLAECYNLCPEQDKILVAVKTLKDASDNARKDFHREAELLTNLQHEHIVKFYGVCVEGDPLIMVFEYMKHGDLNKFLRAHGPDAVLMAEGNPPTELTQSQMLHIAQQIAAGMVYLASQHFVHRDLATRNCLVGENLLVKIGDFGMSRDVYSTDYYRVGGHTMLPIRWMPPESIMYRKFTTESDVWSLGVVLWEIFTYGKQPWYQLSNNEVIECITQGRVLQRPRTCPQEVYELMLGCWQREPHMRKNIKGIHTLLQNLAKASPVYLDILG

CCN1C(=O)C(C)(C)c2cc3[nH]c4c(c3cc21)CCCc1c(C)n[nH]c1-4
IC50 [1]: 110 nM | Activity [2]: 70% | Activity [3]: 101% | Activity [4]: 79% | Activity [5]: 102% | Activity [6]: 5%
